From ChEMBL document CHEMBL4602726, “Discovery of the First Vitamin K Analogue as a Potential Treatment of Pharmacoresistant Seizures” (J Med Chem, 2020) come the findings set out here.

The term TD50 denotes the 50% point of the dose-response relation for the toxic effect studied. The Cmax is the maximum level reached in the sampled fluid or tissue. Broadly, the IC50 is the concentration at which inhibition is half-maximal. A lower IC50 goes with greater potency.

Series [1] can be described thus: Toxicity in mouse HT22 cells assessed as inhibition of cell viability at 50 uM incubated for 48 hrs by Cell-titer-Blue dye based fluorescence spectrophotometry relative to control. Particulars: read-out: Activity. On the set-up: species or system HT-22. Put shortly: (§1)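 HT-22 cells in DMEM high glucose with 10% FBS, 2000 per well. Serially diluted compound added after 12 h, incubated 48 h. […] Background subtracted, normalized to control wells.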

Series [2] can be described thus: Toxicity in mouse HT22 cells assessed as inhibition of cell viability at 10 uM incubated for 48 hrs by Cell-titer-Blue dye based fluorescence spectrophotometry relative to control. On the set-up: species or system HT-22. As to conditions: read-out: Activity. In a few lines: as §1
Series [3] can be described thus: Toxicity in CF1 mouse assessed as induction of motor/sedative effects at 400 mg/kg, ip. Type of series: organism-based. As to conditions: in vivo. In a few lines: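 Rotarod at 6 rpm on the same animals immediately before 6 Hz stimulation, 1 h after ip dosing. A mouse falling three times within one minute was scored impaired.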
The nature of series [4]: Toxicity in CF1 mouse assessed as induction of discolored urine. As to conditions: in vivo.
Series [5] can be described thus: Toxicity in CF1 mouse assessed as induction of lethargy. Particulars: in vivo.
Series [6] is described as follows: Toxicity in CF1 mouse assessed as induction of lethality measured after electric stimulation after 24 hrs at >500 mg/kg. Type of series: organism-based. Particulars: in vivo.
Series [7] is described as follows: Toxicity in CF1 mouse assessed as induction of motor impairment during acute (1 hr) observation period by rotarod assay. Particulars: mouse, in vivo, 1 h. In a few lines: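 Male CF-1 mice, ip dosing in miglyol 840/DMSO (95%/5%), up to 800 mg/kg. Rotarod at 6 rpm done 1 h after dosing, on the same animals just before 6 Hz testing. Falling three times within one minute scored as impaired; animals also inspected visually.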
On the technique in general: In the rotarod test animals must keep their balance on a rotating rod.

The nature of series [8]: Drug level in CD1 mouse plasma at 400 mg/kg, ip after 1 hr by LC-MS/MS analysis. Type of series: ADME, organism-based. In a few lines:
(§2)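 Male mice fasted overnight and given ip dose in 95% Miglyol 840/5% DMSO. Plasma precipitated 3:1 with acetonitrile plus internal standard. Brain homogenized 3:1 in PBS, then acetonitrile extraction. LC-MS/MS in MRM mode, standard curve 1 ng/mL–10 μg/mL. Ratio = mean tissue (ng/g) over mean plasma (ng/mL) concentration.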

The nature of series [9]: Drug level in CD1 mouse plasma at 400 mg/kg, ip after 4 hrs by LC-MS/MS analysis. The class given is ADME, organism-based. In a few lines:
as §2

The nature of series [10]: Drug level in CD1 mouse brain at 400 mg/kg, ip after 4 hrs by LC-MS/MS analysis. Particulars: read-out: Drug uptake. The class given is ADME, organism-based. Put shortly:
as §2

Series [11] is described as follows: Drug level in CD1 mouse brain at 400 mg/kg, ip after 8 hrs by LC-MS/MS analysis. As to conditions: read-out: Drug uptake. Type of series: ADME, organism-based. In a few lines: as §2
Series [12] in a line: Ratio of drug level in brain to plasma in CD1 mouse at 400 mg/kg, ip after 4 hrs by LC-MS/MS analysis. The class given is ADME, organism-based. Particulars: brain and plasma, read-out: BPR. In a few lines:
as §2

Series [13] in a line: Drug level corresponding to free EC50 in CD1 mouse at 200 to 400 mg/kg, ip by LC-MS/MS analysis. As to conditions: in vivo. The class given is ADME, organism-based.
The nature of series [14]: Drug reactivity with 2-mercaptoethanol measured over 6 hrs. Type of series: physicochemical.
The nature of series [15]: Drug reactivity with 2-mercaptoethanol measured over 24 hrs. The class given is physicochemical.
A short description of series [16]: Cmax in CD1 mouse at 20 mg/kg, po measured after 0.083 to 24 hrs by LC-MS/MS analysis. The class given is ADME, organism-based. On the set-up: dose 20 mg/kg, route oral. Particulars: in vivo. In a few lines: (§3)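 Male CD-1 mice, 3 per route. Oral and ip at 20 mg/kg by gavage needle; iv at 5 mg/kg by tail vein. Vehicles were 20% DMA:40% PEG300:40% H2O for oral/iv and 5% DMSO:95% Neobee for ip. Blood sampled 0.083–24 h, plasma protein-precipitated with acetonitrile plus internal standard, LC-MS/MS (MRM). Non-compartmental analysis, linear trapezoidal AUC.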

Series [17] in a line: Oral bio availability in CD1 mouse at 20 mg/kg measured after 0.083 to 24 hrs by LC-MS/MS analysis. The class given is ADME, organism-based. Particulars: in vivo. In a few lines:
as §3

The target of a further series is T1, Cytochrome P450 1A2 (Homo sapiens, UniProt P05177).
T1 sequence (P05177 whole entry): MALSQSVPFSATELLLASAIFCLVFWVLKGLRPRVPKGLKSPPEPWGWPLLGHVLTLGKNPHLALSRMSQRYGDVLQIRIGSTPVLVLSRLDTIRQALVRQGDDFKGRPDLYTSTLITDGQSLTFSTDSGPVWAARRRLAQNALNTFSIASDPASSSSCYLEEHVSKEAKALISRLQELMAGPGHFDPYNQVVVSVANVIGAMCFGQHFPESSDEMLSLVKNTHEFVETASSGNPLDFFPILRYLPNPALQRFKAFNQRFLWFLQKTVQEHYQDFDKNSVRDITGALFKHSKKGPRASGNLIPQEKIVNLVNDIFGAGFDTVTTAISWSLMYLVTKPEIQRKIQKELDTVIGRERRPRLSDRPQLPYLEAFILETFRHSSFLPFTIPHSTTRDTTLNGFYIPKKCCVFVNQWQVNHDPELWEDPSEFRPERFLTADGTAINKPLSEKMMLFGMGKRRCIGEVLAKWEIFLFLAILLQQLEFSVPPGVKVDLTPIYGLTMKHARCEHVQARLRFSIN
The series can be described thus: Inhibition of CYP1A2 in human liver microsomes using isoform-specific probe substrates incubated for 15 to 30 mins by LC-MS/MS analysis. The class given is ADME. Put shortly:
(§4)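 Pooled mixed-gender human liver microsomes 0.2 mg/mL in 100 mM potassium phosphate with 2 mM NADPH. Isoform-specific probe substrates near Km. Organic solvent ≤1% final. Incubated 37°C for 15–30 min, quenched with acetonitrile plus internal standard. Probe metabolites measured by LC-MS/MS; percent inhibition versus vehicle, IC50 by variable-slope sigmoid fit.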
In general terms: Microsomes from liver hold many membrane-bound enzymes, among them those of drug oxidation.

The target in another series is Cytochrome P450 2C9 (Homo sapiens, UniProt P11712). Put plainly: Inhibition of CYP2C9 in human liver microsomes using isoform-specific probe substrates incubated for 15 to 30 mins by LC-MS/MS analysis. The class given is ADME. In a few lines:
as §4

Another series concerns the target Cytochrome P450 2D6 (Homo sapiens, UniProt P10635). Put plainly: Inhibition of CYP2D6 in human liver microsomes using isoform-specific probe substrates incubated for 15 to 30 mins by LC-MS/MS analysis. The class given is ADME. In a few lines: as §4
The next series deals with T2, Cytochrome P450 2C8 (Homo sapiens, UniProt P10632).
T2 sequence (P10632 whole entry): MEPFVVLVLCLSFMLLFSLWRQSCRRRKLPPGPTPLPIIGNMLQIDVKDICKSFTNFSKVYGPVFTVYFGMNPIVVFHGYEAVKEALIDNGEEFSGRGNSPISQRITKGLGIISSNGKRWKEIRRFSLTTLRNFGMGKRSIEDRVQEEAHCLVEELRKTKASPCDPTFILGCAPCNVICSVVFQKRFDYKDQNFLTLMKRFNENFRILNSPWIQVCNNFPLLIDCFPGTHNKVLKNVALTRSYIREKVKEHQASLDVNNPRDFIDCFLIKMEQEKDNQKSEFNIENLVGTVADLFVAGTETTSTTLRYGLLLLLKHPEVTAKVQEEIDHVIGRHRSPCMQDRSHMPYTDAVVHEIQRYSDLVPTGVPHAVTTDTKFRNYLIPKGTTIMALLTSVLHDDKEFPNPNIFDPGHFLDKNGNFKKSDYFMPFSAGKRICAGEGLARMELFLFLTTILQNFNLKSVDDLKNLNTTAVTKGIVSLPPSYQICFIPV
Put plainly: Inhibition of CYP2C8 in human liver microsomes using isoform-specific probe substrates incubated for 15 to 30 mins by LC-MS/MS analysis. The class given is ADME. Put shortly:
as §4

Molecules are shown by their SMILES.

Sequence of Cytochrome P450 2C9 (P11712 whole entry, canonical isoform): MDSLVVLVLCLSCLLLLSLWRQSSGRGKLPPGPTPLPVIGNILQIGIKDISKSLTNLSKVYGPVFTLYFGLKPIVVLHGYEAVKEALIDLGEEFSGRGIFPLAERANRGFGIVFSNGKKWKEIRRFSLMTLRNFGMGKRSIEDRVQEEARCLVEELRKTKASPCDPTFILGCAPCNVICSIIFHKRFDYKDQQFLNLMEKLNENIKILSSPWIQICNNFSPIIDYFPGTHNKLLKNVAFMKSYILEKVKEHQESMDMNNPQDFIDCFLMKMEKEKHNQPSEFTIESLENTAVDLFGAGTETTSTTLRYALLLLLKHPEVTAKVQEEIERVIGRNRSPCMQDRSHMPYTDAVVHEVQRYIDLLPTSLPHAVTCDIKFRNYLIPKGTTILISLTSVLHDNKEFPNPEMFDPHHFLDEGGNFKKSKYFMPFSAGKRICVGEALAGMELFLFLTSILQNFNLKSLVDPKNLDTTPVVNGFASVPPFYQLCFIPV
Sequence of Cytochrome P450 2D6 (P10635 whole entry, canonical isoform): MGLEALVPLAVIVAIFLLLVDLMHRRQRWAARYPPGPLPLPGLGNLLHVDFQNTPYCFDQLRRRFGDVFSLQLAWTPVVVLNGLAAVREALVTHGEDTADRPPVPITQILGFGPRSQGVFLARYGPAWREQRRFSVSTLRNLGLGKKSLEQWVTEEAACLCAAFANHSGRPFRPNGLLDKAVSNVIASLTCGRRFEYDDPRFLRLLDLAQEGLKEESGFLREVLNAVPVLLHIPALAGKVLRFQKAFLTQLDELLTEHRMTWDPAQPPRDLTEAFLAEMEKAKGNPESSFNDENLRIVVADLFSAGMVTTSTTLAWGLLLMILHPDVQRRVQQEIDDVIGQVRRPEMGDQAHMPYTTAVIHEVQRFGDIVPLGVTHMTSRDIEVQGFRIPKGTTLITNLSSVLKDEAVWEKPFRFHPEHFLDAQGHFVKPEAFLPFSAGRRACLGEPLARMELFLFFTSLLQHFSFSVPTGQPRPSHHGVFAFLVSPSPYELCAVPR

As to `CC(C)CCNC1=CC(=O)c2ccccc2C1=O`, the inhibition at 48 h, 50 µM in series [1] came to 17.8%. The inhibition at 48 h, 10 µM in [2] stood at 11.9%. Further, the Activity entry in series [3] is given as “Non-Toxic”; in series [4], “Toxic”; in [5] it was “Toxic”; in series [6] it was “Toxic”. Besides, the TD50 in [7] is greater than 800 mg/kg. Moreover, in series [8], the concentration at 1 h was found to be 1690 ng/mL. Moreover, the figures for the concentration at 4 h in [9] and in series [10] were 3740 ng/mL and 3760 ng/g, respectively. In addition, the concentration at 8 h in series [11] turned out to be 2630 ng/g. Further, the Kp at 4 h in series [12] was found to be 1. The “Drug uptake(free)” value in [13] came to 123 nM. Besides, the Drug metabolism result in series [14] and in series [15] was “Metabolite_Notdetected” each time. The molecule further showed a maximum concentration (Cmax) in series [16] of 1020 ng/mL. Further, in series [17], the F was found to be 35.9%. The IC50 against Cytochrome P450 1A2 is 5.57 µM; at Cytochrome P450 2C9, 29.3 µM; against Cytochrome P450 2D6 it was greater than 100 µM; on Cytochrome P450 2C8 it was 54.1 µM.
